697 NFkB inh – inhibitors of the PMA/ionomycin-induced NF-kB reporter in 697 B cells; AID 435022; 697 B-cell NF-kB luciferase reporter, 16 h; actives 0.33% (n = 330,000); inhibition, % at 4 µM; in the data active = inhibition above about 35%
TAG inh – reduces triacylglycerol accumulation in H9c2 cells | Nile Red lipid (TAG) fluorescence; cells loaded with 200 µM oleic acid | inhibition, % at 12.5 µM | actives 0.66% (n = 230,000) | AID 651582;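 active = pattern-corrected inhibition of lipid staining of at least 50% with the nuclear-stain viability signal not falling by more than 50%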;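 note: 0% = DMSO wells and 100% = triacsin C control wells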
Jurkat NFkB inh – inhibitors of the PMA/ionomycin-induced NF-kB reporter in Jurkat cells. PMA/ionomycin-induced NF-kB luciferase reporter, luminescence. inhibition, % at 4 µM. actives 0.53% (n = 330,000); in the data active = inhibition above about 50%
Hep lipid drop – modulators of hepatic lipid droplet formation. AML12 mouse hepatocytes, oleate lipid droplets, BODIPY imaging. actives 0.4% (n = 240,000). inhibition, % at 6.5 µM;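 active = lipid droplet intensity inhibited by at least 50%, with more than 500 cells counted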
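Assay system: AML12 mouse liver cells | Compound: 6.5 µM single-point dosing | Schedule: Overnight exposure | Technique: Fluorescence imaging, 20x objective, two fields per well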
aSyn 5UTR inh – MLPCN primary screen, SNCA 5' untranslated region. alpha-synuclein 5'UTR reporter, inhibitor activity. inhibition, % (tested at 7.5 µM). actives 0.82% (n = 300,000). AID 1813; in the data active = inhibition above about 60%;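 note: H4 neuroglioblastoma cells stably carrying SNCA 5'UTR luciferase fusion; 0% = DMSO wells and 100% = positive control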
APP 5UTR inh – APP translation inhibition; SH-SY5Y APP 5'UTR-luciferase reporter, luminescence; inhibition, % at 2 µM; actives 0.82% (n = 190,000); AID 1285;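 active = inhibition above a set limit, derived from the sample mean plus 3 SD, cut at about 45% in these data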
697 NFkB conf – lowers PMA/ionomycin-induced NF-kB signal in 697 B cells. shares compounds with 697 NFkB inh. actives 35% (n = 2,000). inhibition, % at 4 µM. 697 B-cell NF-kB luciferase, 16 h; in the data active = inhibition mostly above about 28%, no sharp cut-off; inactive = mostly below about 22%
The depositor's hits bear a star; i = inactive; . = no result shown. This is a sample that favours compounds with a hit; in the whole collection about 1.9% have one here.

SMILES	697 NFkB inh	TAG inh	Jurkat NFkB inh	Hep lipid drop	aSyn 5UTR inh	APP 5UTR inh	697 NFkB conf
CCCNC(=O)CSCc1nc(-c2ccc(SC)cc2)oc1C	48.3*	10.3	-11.2	-8.8	-31.4	-8.2	42.2*
Cc1cc(N=Nc2ccccc2)cc(C)c1NC(=O)C(F)(F)F	.	1.1	.	.	.	.	.
CCc1cccc(CC)c1NC(=S)NCCc1c(C)[nH]c2ccc(C)cc12	1.0	16.2	10.6	-30.6	8.7	-3.4	.
Cc1cc(C(=O)N2CCCC(CO)(Cc3ccc(F)cc3F)C2)nn1C (stereo unspecified)	.	-5.9	.	.	.	.	.
COCCN1C(=O)N[C@@H](c2ccco2)C(C(C)=O)=C1C	1.5	-9.7	19.0	-4.0	1.6	-9.5	.
CCSCCOC(=O)C1=C(C)NC2=C(C(=O)CCC2)C1c1coc2ccccc2c1=O (stereo unspecified)	35.9*	-4.4	4.5	.	35.6	12.7	13.8
CC(C)C(=O)Nc1ccc(NC(=O)c2ccc3c(c2)OCO3)cc1	49.6*	-3.6	-12.5	25.7	-33.7	.	43.0*
C1CCC(OCCN2CCN(CCOC3CCCCC3)CC2)CC1	-7.6	.	4.5	-1.9	36.9	-0.9	.
Cc1cccc(Nc2c([N+](=O)[O-])cc(C(=O)N3CC(=O)Nc4ccccc43)cc2[N+](=O)[O-])c1	-7.8	18.8	16.1	7.8	0.5	-26.2	.
CNS(=O)(=O)c1cccc(C(=O)OCC(=O)N2c3ccccc3CC2C)c1 (stereo unspecified)	36.3*	4.0	0.6	-3.8	27.0	-12.6	-7.3
COCCCN(Cc1cccs1)S(=O)(=O)c1csc(C(N)=O)c1	-15.6	.	-0.6	-2.1	-1.2	.	.
FC(F)(F)c1nc2ccccc2n2c(-c3ccc(Cl)cc3Cl)nnc12	-17.1	1.8	-4.5	.	16.7	4.8	.
CC1CCCN(C(=O)CSc2nnc3n(C4CCCC4)c(=O)c4ccccc4n23)C1 (stereo unspecified)	35.2*	.	7.0	25.3	7.9	-0.9	-4.7
CC(=O)Nc1ccc(S(=O)(=O)Oc2ccc3c(c2)C(C)=CC(C)(C)N3)cc1	i	.	-18.1	-49.1	8.6	26.7	i
Cc1cc(OCC(=O)Nc2ccc(CCO)cc2)c2c(C)c(C)c(=O)oc2c1	36.2*	.	-0.2	5.4	-10.0	.	39.8*
COC(=O)c1c(NC(=O)c2cccc([N+](=O)[O-])c2)sc(C(N)=O)c1C	39.4*	-1.1	15.9	1.4	3.4	0.5	50.1*
COc1ccc2[nH]c3c(=O)n(/N=C/[C@H]4C(C)C=C(C)CC4C)c(=O)[nH]c3c2c1 (stereo partly specified)	2.4	.	1.7	18.3	-14.3	4.2	.
CCc1cc2c(-c3ccccc3)cc(=O)oc2cc1OC(C)C(=O)NCC1CCC(C(=O)O)CC1 (stereo unspecified)	41.2*	.	-12.0	.	11.4	.	19.4
CC1CCN(c2c(NCc3ccc(C(=O)N4c5ccccc5CC4C)cc3)c(=O)c2=O)CC1 (stereo unspecified)	43.4*	-0.7	22.1	-1.1	10.2	14.4	39.0*
CC(C)Cc1nnc(NC(=O)c2ccc3c(c2)OCCO3)s1	-268.0	8.9	-128.2	.	.	.	-193.4
COc1cccc(NC(=O)CSc2nnc(-c3cc(C)n(-c4ccccc4)c3C)o2)c1	70.8*	8.3	-5.8	.	-22.7	-37.6	16.9
COc1cc(/C=N/NC(=O)c2ccc(-n3cccc3)cc2)ccc1O	42.9*	11.9	26.2	-14.1	17.0	-0.5	-24.3
CCn1c2ccccc2c2cc(NC(=O)COc3ccc(OC)cc3)ccc21	6.0	13.3	-6.2	.	14.8	2.7	.
O=C(O)c1ccccc1N=Cc1c(O)n(-c2nccs2)c(=O)c2ccccc12	41.7*	6.0	18.9	14.1	-3.9	.	12.2
COc1ccc2c(C)nc(Nc3nc(C)cc(=O)[nH]3)nc2c1	.	.	.	.	.	5.7	.
SMILES	697 NFkB inh	TAG inh	Jurkat NFkB inh	Hep lipid drop	aSyn 5UTR inh	APP 5UTR inh	697 NFkB conf
CN1/C(=C\C=N\O)C(C)(C)c2ccccc21	-12.3	.	6.1	-5.9	-5.1	-9.5	.
O=C(Nc1ccc(CSc2ccccc2)cc1)c1ccco1	-75.0	-10.7	-84.9	0.7	-125.4	.	.
CCCCOc1ccc(Cl)cc1Nc1nc(NCCO)nc(N2CCCC2)n1	5.5	46.1	3.9	.	-7.3	.	.
COc1ccc(CN(Cc2cccnc2)S(=O)(=O)c2ccc(-n3cnnn3)c(C)c2)cc1OC	-10.5	.	-4.4	.	0.6	2.3	.
O=C1N(c2ccccc2)C[C@@H]2C[C@@H](c3cccs3)N3CCC[C@@]123	2.0	-10.5	1.5	-19.1	-18.4	7.1	.
Cc1cc(OCC(=O)Nc2cccnc2)c2c(C)c(C)c(=O)oc2c1	19.7	.	0.5	-0.7	-5.7	.	.
C[C@]12CC[C@@H]3c4ccc(OC(=O)c5ccccc5)cc4CC[C@H]3[C@@H]1CC[C@@H]2O	8.2	-6.0	14.5	.	-11.9	-14.4	.
COc1ccc(CCNC(=O)C(NC(=O)OCc2ccccc2)C(C)C)cc1OC (stereo unspecified)	7.0	-2.0	-9.3	.	32.3	.	.
N/C(=N\OC(=O)c1ccc2ccccc2c1)c1ccccc1Cl	-140.0	.	-101.9	10.3	-140.3	.	.
COc1ccc(C(=O)Nc2nnc(Cc3cccs3)s2)cc1OC	36.1*	-0.9	12.2	.	26.0	-0.4	36.8*
COc1ccccc1N1C(=O)C=C(Sc2nc(C)cc(C)n2)C1=O	-22.1	2.9	2.9	23.0	-10.6	.	.
CC1(Cc2ccccc2Cl)C(=O)Nc2ccc(OC(F)(F)F)cc21 (stereo unspecified)	.	-3.8	.	.	.	.	.
O=c1cc(-c2ccc(O)c(-c3c(O)cc(O)c4c(=O)cc(-c5ccc(O)cc5)oc34)c2)oc2cc(O)cc(O)c12	39.8*	-5.5	-3.6	0.4	-1.9	14.9	13.6
NC(=O)c1cc([N+](=O)[O-])ccc1NCc1ccc(O)cc1	36.9*	4.4	18.6	.	.	.	10.4
CCOC(=O)CNC(=O)CSc1nnc(NC(=O)c2ccc(C)cc2)s1	42.6*	7.8	35.1	5.7	73.9*	-36.6	33.1*
CCCCCCCCNC(=O)c1ccc(C)cc1	79.7*	.	-25.2	-2.0	5.6	-6.0	-8.5
COc1cc(Br)c(CN2C(=O)NC3(CCCCCC3)C2=O)cc1OC	-21.4	.	-8.0	-1.8	-14.3	.	.
CCN1C(=O)c2cccc3c(S(=O)(=O)N4CCC(C)CC4)ccc1c23	41.1*	1.1	-19.4	.	.	.	46.5*
CC1CN(S(=O)(=O)c2cccc(C(=O)OC/C(O)=C(\C#N)c3nc4ccccc4[nH]3)c2)CC(C)O1 (stereo unspecified)	2.4	12.8	-2.7	10.9	-6.4	9.1	.
O=C(COc1ccc(S(=O)(=O)NC2CCCCC2)cc1)NC1CC1	-6.0	11.1	-4.0	-14.8	21.1	.	.
COc1ccc(NC(=O)c2cc(CC(C)C)nc3ccccc23)cc1	-287.5	-4.2	38.2	17.9	51.8	.	-344.9
CCC(=O)N1CCCC(C)(C(=O)Nc2ccc(C)c(C)c2)C1 (stereo unspecified)	.	-10.9	.	.	.	.	.
COc1ccc(OCC(O)CNCCOc2ccccc2OC)c(C(C)(C)C)c1 (stereo unspecified)	2.6	.	1.6	-1.7	27.4	.	.

High-throughput results from PubChem.
